Reference: ChEMBL document CHEMBL3352444, “Bioactive spirobisnaphthalenes from the endophytic fungus Berkleasmium sp” (J Nat Prod, 2014)
In brackets after ≈: the same amount, converted by molar mass.

Experiments:
Bacillus subtilis = experiment: Antibacterial activity against Bacillus subtilis ATCC 11562 by modified broth dilution method; type: functional
Method in brief: (§1)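 MIC read in 96-well plates by a modified broth dilution test; streptomycin sulfate as positive control.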

[1] = test system: Agrobacterium tumefaciens; experiment: Antibacterial activity against Agrobacterium tumefaciens No.8 ATCC 11158 by modified broth dilution method; type: functional; method in brief: as §1
[2] = test system: Staphylococcus haemolyticus; experiment: Antibacterial activity against Staphylococcus haemolyticus ATCC 29970 by modified broth dilution method; type: functional; method in brief: as §1
Ralstonia solanacearum = experiment: Antibacterial activity against Ralstonia solanacearum ATCC 11696 by modified broth dilution method; type: functional
Pseudomonas = experiment: Antibacterial activity against Pseudomonas lachrymans ATCC 11921 by modified broth dilution method; type: functional; method in brief: as §1
Xanthomonas vesicatoria = experiment: Antibacterial activity against Xanthomonas vesicatoria ATCC 11633 by modified broth dilution method; type: functional; method in brief: as §1
Pyricularia oryzae = experiment: Antifungal activity against Magnaporthe oryzae assessed as inhibition of spore germination incubated for 8 hrs; type: functional, organism-based
[3] = Cytotoxicity against human HCT8 cells by MTT assay; conditions: HCT-8
[4] = Cytotoxicity against human Bel7402 cells by MTT assay; conditions: Bel-7402
[5] = Cytotoxicity against human BGC823 cells by MTT assay; conditions: BGC-823
A549 = experiment: Cytotoxicity against human A549 cells by MTT assay; type: functional, cell-based
A2780 = experiment: Cytotoxicity against human A2780 cells by MTT assay

| SMILES | MIC (Bacillus subtilis) [µg/mL] | MIC [1] [µg/mL] | MIC [2] [µg/mL] | MIC (Ralstonia solanacearum) [µg/mL] | MIC (Pseudomonas) [µg/mL] | MIC (Xanthomonas vesicatoria) [µg/mL] | IC50 (Pyricularia oryzae) [µg/mL] | IC50 [3] [µM] | IC50 [4] [µM] | IC50 [5] [µM] | IC50 (A549) [µM] | IC50 (A2780) [µM] |
| --- | --- | --- | --- | --- | --- | --- | --- | --- | --- | --- | --- | --- |
| Oc1cccc2c1[C@@H](O)[C@H]1O[C@H]1C21Oc2cccc3cccc(c23)O1 | 25 (≈ 74.8 µM) | 37.5 (≈ 112 µM) | 25 (≈ 74.8 µM) | 37.5 (≈ 112 µM) | 37.5 (≈ 112 µM) | 37.5 (≈ 112 µM) | 32.3 (≈ 96.6 µM) | > 10 | > 10 | > 10 | > 10 | > 10 |
| O=C1C=C[C@H](O)[C@@]23O[C@@]12C1(Oc2cccc4cccc(c24)O1)[C@H](O)[C@@H](O)[C@@H]3O | 200 (≈ 520 µM) | 200 (≈ 520 µM) | 200 (≈ 520 µM) | 200 (≈ 520 µM) | 150 (≈ 390 µM) | 150 (≈ 390 µM) | > 200 | > 10 | > 10 | > 10 | > 10 | > 10 |
| O=C1C[C@@H](O)[C@H](O)[C@@]23O[C@@]12C1(Oc2cccc4cccc(c24)O1)[C@@H]1O[C@@H]1[C@@H]3O | 75 (≈ 195 µM) | 75 (≈ 195 µM) | 75 (≈ 195 µM) | 75 (≈ 195 µM) | 75 (≈ 195 µM) | 75 (≈ 195 µM) | > 200 | 1.7 | 3.3 | 3.3 | 3.2 | 5.8 |
| CO[C@@H]1CC(=O)[C@]23O[C@]2([C@@H](O)[C@H]2O[C@H]2C32Oc3cccc4cccc(c34)O2)[C@H]1O | 37.5 (≈ 94.1 µM) | 50 (≈ 126 µM) | 50 (≈ 126 µM) | 37.5 (≈ 94.1 µM) | 37.5 (≈ 94.1 µM) | 37.5 (≈ 94.1 µM) | > 200 | > 10 | 6.4 | > 10 | 8.7 | > 10 |
| Oc1ccc(O)c2c1[C@@H](O)[C@H]1O[C@H]1C21Oc2cccc3cccc(c23)O1 | 100 (≈ 285 µM) | 250 (≈ 714 µM) | 250 (≈ 714 µM) | 250 (≈ 714 µM) | 200 (≈ 571 µM) | 200 (≈ 571 µM) | 76.7 (≈ 219 µM) | > 10 | > 10 | > 10 | > 10 | > 10 |
| O=C1C[C@@H](O)C2(Oc3cccc4cccc(c34)O2)c2c(O)ccc(O)c21 | 37.5 (≈ 107 µM) | 37.5 (≈ 107 µM) | 50 (≈ 143 µM) | 37.5 (≈ 107 µM) | 37.5 (≈ 107 µM) | 50 (≈ 143 µM) | 64.8 (≈ 185 µM) | > 10 | > 10 | > 10 | > 10 | > 10 |
| Oc1ccc(O)c2c1C=C[C@@H](O)C21Oc2cccc3cccc(c23)O1 | 50 (≈ 150 µM) | 37.5 (≈ 112 µM) | 37.5 (≈ 112 µM) | 37.5 (≈ 112 µM) | 25 (≈ 74.8 µM) | 37.5 (≈ 112 µM) | 35.9 (≈ 107 µM) | > 10 | > 10 | > 10 | > 10 | > 10 |
| O=C1C(Cl)=CC2(Oc3cccc4cccc(c34)O2)[C@]23O[C@]12[C@H](O)CCC3=O | 50 (≈ 130 µM) | 25 (≈ 65 µM) | 25 (≈ 65 µM) | 25 (≈ 65 µM) | 25 (≈ 65 µM) | 25 (≈ 65 µM) | 9.1 (≈ 23.7 µM) | 4.2 | 2.5 | 2.6 | 1.6 | 1.3 |
| O=C1CC[C@@H](O)[C@@]23O[C@@]12C1(Oc2cccc4cccc(c24)O1)[C@H](O)[C@@H](O)[C@@H]3O | > 250 | > 250 | > 250 | > 250 | > 250 | > 250 | > 200 | > 10 | > 10 | > 10 | > 10 | > 10 |
| O[C@@H]1[C@@H](O)C2(Oc3cccc4cccc(c34)O2)[C@@]23O[C@@]2([C@@H](O)C=C[C@H]3O)[C@H]1O | > 250 | > 250 | > 250 | > 250 | > 250 | > 250 | > 200 | > 10 | > 10 | > 10 | > 10 | > 10 |
| O[C@@H]1[C@@H](O)C2(Oc3cccc4cccc(c34)O2)[C@@]23O[C@@]2([C@@H](O)CC[C@H]3O)[C@H]1O | > 250 | > 250 | > 250 | > 250 | > 250 | > 250 | > 200 | > 10 | > 10 | > 10 | > 10 | > 10 |
| O=C1C[C@H](O)[C@H](O)C2=C[C@H](O)[C@@H](O)C3(Oc4cccc5cccc(c45)O3)[C@]12O | > 250 | > 250 | > 250 | > 250 | > 250 | > 250 | > 200 | > 10 | > 10 | > 10 | > 10 | > 10 |
| O=C1CCC2(Oc3cccc4cccc(c34)O2)c2c(Cl)ccc(O)c21 | > 250 | > 250 | > 250 | > 250 | > 250 | > 250 | > 200 | > 10 | > 10 | > 10 | > 10 | > 10 |
| O=C1C[C@H](O)[C@H](O)[C@@]23O[C@@]12C1(Oc2cccc4cccc(c24)O1)[C@@H]1O[C@@H]1[C@@H]3O | > 250 | > 250 | > 250 | > 250 | > 250 | > 250 | > 200 | > 10 | > 10 | > 10 | > 10 | > 10 |
| O[C@@H]1C=C[C@H](O)[C@@]23O[C@@]12C1(Oc2cccc4cccc(c24)O1)[C@@H]1O[C@@H]1[C@@H]3O | > 250 | > 250 | > 250 | > 250 | > 250 | > 250 | > 200 | > 10 | > 10 | > 10 | > 10 | > 10 |
| O[C@@H]1CC[C@H](O)[C@@]23O[C@@]12C1(Oc2cccc4cccc(c24)O1)[C@@H]1O[C@@H]1[C@@H]3O | > 250 | > 250 | > 250 | > 250 | > 250 | > 250 | > 200 | > 10 | > 10 | > 10 | > 10 | > 10 |
| O=C1C=C[C@H](O)[C@@]23O[C@@]12C1(Oc2cccc4cccc(c24)O1)[C@@H]1O[C@@H]1[C@@H]3O | 50 (≈ 136 µM) | 50 (≈ 136 µM) | 50 (≈ 136 µM) | 50 (≈ 136 µM) | 50 (≈ 136 µM) | 50 (≈ 136 µM) | 105 (≈ 287 µM) | > 10 | 5.1 | > 10 | 8.8 | > 10 |
| COC(=O)Nc1nc2ccccc2[nH]1 [CARBENDAZIM] |  |  |  |  |  |  | 6.3 (≈ 33 µM) |  |  |  |  |  |
| O=C1CCC2(Oc3cccc4cccc(c34)O2)c2c(O)ccc(O)c21 [PALMARUMYCIN CP17] | > 250 | > 250 | > 250 | > 250 | > 250 | > 250 | > 200 | > 10 | > 10 | > 10 | > 10 | > 10 |
| CN[C@@H]1[C@H](O[C@H]2[C@H](O[C@H]3[C@H](O)[C@@H](O)[C@H](N=C(N)N)[C@@H](O)[C@@H]3N=C(N)N)O[C@@H](C)[C@]2(O)C=O)O[C@@H](CO)[C@H](O)[C@H]1O.CN[C@@H]1[C@H](O[C@H]2[C@H](O[C@H]3[C@H](O)[C@@H](O)[C@H](N=C(N)N)[C@@H](O)[C@@H]3N=C(N)N)O[C@@H](C)[C@]2(O)C=O)O[C@@H](CO)[C@H](O)[C@H]1O.O=S(=O)(O)O.O=S(=O)(O)O.O=S(=O)(O)O [STREPTOMYCIN SULFATE] | 5 | 5 | 5 | 5 | 7.5 | 10 |  |  |  |  |  |  |
